Measured values taken from ChEMBL document CHEMBL1125605 (1991).
Values after ≈ are worked out from the molar mass of the structure shown.

Experiments:
Format in all cases: functional
E6SM [1] = assay: Concentration required to inhibit HSV-1 (KOS) induced cytopathogenicity in E6SM cells by 50%.; conditions: Homo sapiens
E6SM [2] = assay: Concentration required to inhibit HSV-1 (McIntyre) induced cytopathogenicity in E6SM cells by 50%.; conditions: Homo sapiens
E6SM [3] = assay: Concentration required to inhibit HSV-2(196) induced cytopathogenicity in E6SM cells by 50%.; conditions: Homo sapiens
E6SM [4] = assay: Concentration required to cause a microscopically detectable alteration of normal cell morphology in E6SM cells; conditions: Homo sapiens; read-out: MIC
Method in brief: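 Uninfected E6SM human embryonic skin-muscle fibroblasts were exposed to compound and examined under the microscope. The value is the minimum concentration that caused a detectable alteration of normal cell morphology.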

E6SM [5] = assay: Concentration required to inhibit HSV-1 (F) induced cytopathogenicity in E6SM cells by 50%.; conditions: Homo sapiens
E6SM [6] = assay: Concentration required to inhibit HSV-2(G) induced cytopathogenicity in E6SM cells by 50%.; conditions: Homo sapiens
E6SM [7] = assay: Concentration required to inhibit HSV-2(lyons) induced cytopathogenicity in E6SM cells by 50%.; conditions: Homo sapiens
E6SM [8] = assay: Concentration required to inhibit TK-HSV-1 (B2006) induced cytopathogenicity in E6SM cells by 50%.; conditions: Homo sapiens
E6SM [9] = assay: Concentration required to inhibit TK-HSV-1 (VMW1837) induced cytopathogenicity in E6SM cells by 50%.; conditions: Homo sapiens
E6SM [10] = assay: oncentration required to inhibit VV induced cytopathogenicity in E6SM cells by 50%.; conditions: Homo sapiens
HEL [11] = assay: Concentration required to cause 50% reduction in HEL cell growth.; conditions: Homo sapiens; read-out: MIC
Method in brief: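 Cytotoxicity was measured as inhibition of growth of HEL human embryonic lung fibroblasts. The value is the compound concentration that reduced cell growth by 50%.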

HEL [12] = assay: Concentration required to inhibit CMV (Davis) induced cytopathogenicity in HEL cells by 50%.; conditions: Homo sapiens
HEL [13] = assay: Concentration required to inhibit TK-VZV (07-1) induced cytopathogenicity in HEL cells by 50%.; conditions: Homo sapiens
HEL [14] = assay: Concentration required to inhibit TK-VZV (YSR) induced cytopathogenicity in HEL cells by 50%.; conditions: Homo sapiens
HEL [15] = assay: Concentration required to inhibit VZV (YS) induced cytopathogenicity in HEL cells by 50%.; conditions: Homo sapiens
HEL [16] = assay: Concentration required to inhibit VZV (oka) induced cytopathogenicity in HEL cells by 50%.; conditions: Homo sapiens
HEL [17] = assay: Concentration required to inhibit CMV (AD-169) induced cytopathogenicity in HEL cells by 50%.; conditions: Homo sapiens
E6SM [18] = assay: Concentration required to inhibit VSV induced cytopathogenicity in E6SM cells by 50%.; conditions: Homo sapiens
Method in brief: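 Antiviral assay in E6SM human embryonic skin-muscle fibroblasts, with cells infected by vesicular stomatitis virus (VSV) in microtiter plates. Virus-induced cytopathogenicity is assessed. The value is the compound concentration that reduces VSV-induced cytopathogenicity by 50%.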

Structure (SMILES)	MIC (E6SM [1]) [µg/mL]	MIC (E6SM [2]) [µg/mL]	MIC (E6SM [3]) [µg/mL]	minimum cytotoxic concentration (morphology alteration) (E6SM [4]) [µg/mL]	MIC (E6SM [5]) [µg/mL]	MIC (E6SM [6]) [µg/mL]	MIC (E6SM [7]) [µg/mL]	MIC (E6SM [8]) [µg/mL]	MIC (E6SM [9]) [µg/mL]	MIC (E6SM [10]) [µg/mL]	CC50 (50% cell growth inhibitory concentration) (HEL [11]) [µg/mL]	MIC (HEL [12]) [µg/mL]	MIC (HEL [13]) [µg/mL]	MIC (HEL [14]) [µg/mL]	MIC (HEL [15]) [µg/mL]	MIC (HEL [16]) [µg/mL]	MIC (HEL [17]) [µg/mL]	MIC (E6SM [18]) [µg/mL]
Nc1nc(=O)n([C@H]2C[C@H](O)[C@@H](CO)O2)cc1-c1cccs1	1.3 (≈ 4.2 µM)	0.07 (≈ 0.226 µM)	20 (≈ 64.7 µM)	> 200	0.4 (≈ 1.29 µM)	45 (≈ 145 µM)	20 (≈ 64.7 µM)	> 100	> 100	20 (≈ 64.7 µM)	45 (≈ 145 µM)	40 (≈ 129 µM)	8 (≈ 25.9 µM)	30 (≈ 97 µM)	4 (≈ 12.9 µM)	3 (≈ 9.7 µM)	60 (≈ 194 µM)	–
Cn1ccnc1-c1cn([C@H]2C[C@H](O)[C@@H](CO)O2)c(=O)[nH]c1=O	> 200	> 200	> 200	> 200	> 200	> 200	> 200	> 200	> 200	> 200	> 200	> 400	> 400	> 400	> 400	> 400	> 400	–
O=c1[nH]c(=O)n([C@H]2C[C@H](O)[C@@H](CO)O2)cc1-c1ccco1	0.2 (≈ 0.68 µM)	0.2 (≈ 0.68 µM)	> 400	> 400	0.2 (≈ 0.68 µM)	200 (≈ 680 µM)	> 400	150 (≈ 510 µM)	300 (≈ 1020 µM)	–	100 (≈ 340 µM)	> 400	155 (≈ 527 µM)	220 (≈ 748 µM)	7 (≈ 23.8 µM)	4 (≈ 13.6 µM)	> 400	300 (≈ 1020 µM)
CC1[C@@H](O)[C@@H](CO)O[C@@H]1n1cc(I)c(=O)[nH]c1=O (some centres undefined)	300 (≈ 815 µM)	300 (≈ 815 µM)	300 (≈ 815 µM)	> 400	300 (≈ 815 µM)	300 (≈ 815 µM)	300 (≈ 815 µM)	300 (≈ 815 µM)	150 (≈ 407 µM)	> 400	> 200	–	90 (≈ 244 µM)	170 (≈ 462 µM)	10 (≈ 27.2 µM)	15 (≈ 40.7 µM)	400 (≈ 1090 µM)	300 (≈ 815 µM)
O=c1[nH]c(=O)n(C2O[C@H](CO)[C@@H](O)[C@@H]2O)cc1-c1cccs1 (some centres undefined)	0.2 (≈ 0.613 µM)	0.07 (≈ 0.215 µM)	100 (≈ 306 µM)	> 400	0.2 (≈ 0.613 µM)	20 (≈ 61.3 µM)	20 (≈ 61.3 µM)	> 400	> 400	> 400	> 200	250 (≈ 766 µM)	370 (≈ 1130 µM)	> 400	6.5 (≈ 19.9 µM)	5.5 (≈ 16.9 µM)	250 (≈ 766 µM)	–
O=c1[nH]c(=O)n([C@@H]2C[C@@H](O)[C@@H](CO)O2)cc1-c1ccco1	55 (≈ 187 µM)	70 (≈ 238 µM)	150 (≈ 510 µM)	> 400	40 (≈ 136 µM)	300 (≈ 1020 µM)	150 (≈ 510 µM)	> 200	70 (≈ 238 µM)	300 (≈ 1020 µM)	110 (≈ 374 µM)	> 100	260 (≈ 884 µM)	240 (≈ 816 µM)	240 (≈ 816 µM)	210 (≈ 714 µM)	> 100	–
O=c1[nH]c(=O)n([C@H]2C[C@H](O)[C@@H](CO)O2)cc1/C=C/Br [BRIVUDINE]	0.02 (≈ 0.06 µM)	0.02 (≈ 0.06 µM)	> 400	> 400	0.02 (≈ 0.06 µM)	20 (≈ 60 µM)	10 (≈ 30 µM)	20 (≈ 60 µM)	4 (≈ 12 µM)	0.07 (≈ 0.21 µM)	–	250 (≈ 750 µM)	> 40	> 40	0.001 (≈ 0.003 µM)	0.001 (≈ 0.003 µM)	250 (≈ 750 µM)	400 (≈ 1200 µM)
